{
  "source": "paper PMC3458564",
  "about": "(Nucleic Acids Research, 2012)",
  "key": {"HCV NS3h [1]": {"target": "T1, HCV NS3h (Hepatitis C virus genotype 1b, UniProt Q9WMX2)", "assay": "biochemical", "type": "binding", "settings": "for Cy5-dT15-NS3h Binding % Inhibition (LOPAC screen): LOPAC samples at 100 µM, 100 µM"}, "HCV NS3h [2]": {"target": "T1, HCV NS3h", "assay": "NS3h molecular beacon-based helicase assay", "type": "biochemical", "settings": "for IC50: n=3"}, "[3]": {"system": "HCV RLuc replicon in Huh7.5 cells", "assay": "HCV Renilla luciferase subgenomic replicon assay", "type": "cell-based", "settings": "Hepatitis C virus, Huh7.5, 72 h, read-out: HCV replicon IC50 ± SD"}, "E. coli SSB": {"target": "E. coli SSB (Escherichia coli, UniProt P0AGE0)", "sequence (P0AGE0 2-178 limits assumed)": "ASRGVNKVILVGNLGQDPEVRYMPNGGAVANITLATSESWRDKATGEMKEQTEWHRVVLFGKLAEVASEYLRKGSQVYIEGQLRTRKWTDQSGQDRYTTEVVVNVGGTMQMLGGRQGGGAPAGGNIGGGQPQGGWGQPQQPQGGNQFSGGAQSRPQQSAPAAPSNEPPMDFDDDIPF", "assay": "Escherichia coli SSB FP assay", "type": "binding"}, "[4]": {"assay": "Cell Titer-Glo cell viability assay", "type": "cell-based", "settings": "human, Huh-7.5 cells", "summary_of_the_method": "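Huh-7.5 cells carrying a stable HCV Renilla luciferase replicon, seeded at 10 000 cells/well, attached 4–5 h in DMEM with 10% FBS, glutamine, penicillin/streptomycin and non-essential amino acids. Test compound added in DMSO (0.5% final). Incubated 72 h at 37°C, 5% CO2. Cells washed, lysed by shaking in medium plus CellTiter-Glo, 30 min at 23°C. Luminescence read 1 s, normalized to DMSO-only. Triplicates.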"}, "NS3h": {"target": "T2, NS3h (Hepatitis C virus genotype 1b, UniProt Q9WMX2)", "T2 sequence (Q9WMX2 1193-1657 limits assumed)": "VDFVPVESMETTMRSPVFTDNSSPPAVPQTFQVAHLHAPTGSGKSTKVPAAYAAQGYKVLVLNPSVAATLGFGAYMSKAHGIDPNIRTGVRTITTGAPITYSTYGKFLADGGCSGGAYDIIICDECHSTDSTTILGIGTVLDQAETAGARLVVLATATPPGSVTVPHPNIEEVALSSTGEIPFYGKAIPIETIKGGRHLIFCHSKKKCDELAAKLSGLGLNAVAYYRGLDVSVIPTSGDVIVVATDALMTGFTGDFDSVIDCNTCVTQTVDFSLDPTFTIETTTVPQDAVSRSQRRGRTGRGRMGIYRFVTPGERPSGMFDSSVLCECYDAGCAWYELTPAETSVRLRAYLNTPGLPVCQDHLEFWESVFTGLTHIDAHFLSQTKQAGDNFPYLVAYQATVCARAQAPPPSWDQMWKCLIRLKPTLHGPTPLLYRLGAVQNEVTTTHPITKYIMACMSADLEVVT", "assay": "NS3h ATP hydrolysis", "type": "biochemical", "settings": "preliminary"}, "SSB": {"target": "SSB (Escherichia coli, UniProt P0AGE0 1-178)", "sequence (P0AGE0 whole entry)": "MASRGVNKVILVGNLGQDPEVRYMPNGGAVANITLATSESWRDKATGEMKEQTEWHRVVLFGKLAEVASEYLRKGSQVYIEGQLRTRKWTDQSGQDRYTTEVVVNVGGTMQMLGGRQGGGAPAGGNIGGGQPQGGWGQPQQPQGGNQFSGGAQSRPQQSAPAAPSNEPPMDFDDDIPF", "assay": "fluorescence polarization"}, "[5]": {"settings": "NS3h helicase assays DNA IC50 ± SD, DNA substrate"}, "[6]": {"settings": "NS3h helicase assays RNA IC50 ± SD, RNA substrate"}},
  "note": "Structures can show the parent of a compound that is named as a salt.",
  "data": [
    {"molecule": "CN1CCN(c2ccc3[nH]c(-c4ccc5[nH]c(-c6ccc(O)cc6)nc5c4)nc3c2)CC1", "note": "[H33258]", "values": [
      {"measurement": "effect on FP-based NS3h binding assay", "setting": "HCV NS3h [1]", "result": "increased polarization"}
    ]},
    {"molecule": "CC(=O)NCC(=O)O.CC(=O)NCC(=O)O.N=C(N)c1ccc(N=NNc2ccc(C(=N)N)cc2)cc1", "note": "[berenil]", "values": [
      {"measurement": "effect on MBHA", "setting": "HCV NS3h [2]", "result": "inhibit"}
    ]},
    {"molecule": "Nc1ncnc2c1ncn2[C@@H]1O[C@H](COP(=O)(O)CP(=O)(O)OP(=O)([O-])[O-])[C@H](O)C1O.[Li+].[Li+]", "note": "(stereo partly drawn) [α,β-methylene ATP, alpha,beta-Methylene adenosine 5'-triphosphate dilithium]", "values": [
      {"measurement": "effect on FP-based NS3h binding assay", "setting": "HCV NS3h [1]", "result": "did not inhibit"}
    ]},
    {"molecule": "O=C(O)C1=CC(=C(c2ccc(O)c(C(=O)O)c2)c2ccc(O)c(C(=O)O)c2)C=CC1=O", "note": "[ATA, aurintricarboxylic acid]", "values": [
      {"measurement": "IC50", "setting": "[3]", "result": "98 ± 30", "unit": "µM"},
      {"measurement": "IC50", "setting": "E. coli SSB", "result": "1 ± 0.1", "unit": "µM"},
      {"measurement": "CC50 at 72 h", "setting": "[4]", "result": "> 100", "unit": "µM"},
      {"measurement": "IC50", "setting": "HCV NS3h [2]; [5]", "result": "0.6 ± 0.1", "unit": "µM"},
      {"measurement": "IC50", "setting": "HCV NS3h [2]; [6]", "result": "0.8 ± 0.2", "unit": "µM"},
      {"measurement": "IC50", "setting": "HCV NS3h [1]", "result": "1.4 ± 0.1", "unit": "µM"},
      {"measurement": "Cy5-dT15-NS3h Binding % Inhibition (LOPAC screen)", "setting": "HCV NS3h [1]", "result": "more than 60%"},
      {"measurement": "ability of NS3h to cleave ATP in the absence of DNA or RNA", "setting": "NS3h", "result": "inhibits"}
    ]},
    {"molecule": "Cn1cc(NC(=O)c2cc(NC(=O)CN=C(N)N)cn2C)cc1C(=O)NCCC(=N)N", "note": "[netropsin]", "values": [
      {"measurement": "effect on MBHA", "setting": "HCV NS3h [2]", "result": "inhibit"}
    ]},
    {"molecule": "Nc1ccc2cc3ccc(N)cc3nc2c1", "note": "[proflavin]", "values": [
      {"measurement": "effect on MBHA", "setting": "HCV NS3h [2]", "result": "inhibit"}
    ]},
    {"molecule": "Cc1ccc(C(=O)Nc2ccc(S(=O)(=O)O)c3cc(S(=O)(=O)O)cc(S(=O)(=O)O)c23)cc1NC(=O)c1cccc(NC(=O)Nc2cccc(C(=O)Nc3cc(C(=O)Nc4ccc(S(=O)(=O)O)c5cc(S(=O)(=O)O)cc(S(=O)(=O)O)c45)ccc3C)c2)c1", "note": "[Suramin, suramin sodium salt]", "values": [
      {"measurement": "IC50", "setting": "[3]", "result": "38 ± 9.3", "unit": "µM"},
      {"measurement": "IC50", "setting": "E. coli SSB", "result": 0.3, "unit": "µM"},
      {"measurement": "CC50 at 72 h", "setting": "[4]", "result": "> 50", "unit": "µM"},
      {"measurement": "IC50", "setting": "HCV NS3h [2]; [5]", "result": "3.7 ± 0.7", "unit": "µM"},
      {"measurement": "IC50", "setting": "HCV NS3h [2]; [6]", "result": "8.9 ± 2", "unit": "µM"},
      {"measurement": "IC50", "setting": "HCV NS3h [1]", "result": "3.6 ± 0.3", "unit": "µM"},
      {"measurement": "Cy5-dT15-NS3h Binding % Inhibition (LOPAC screen)", "setting": "HCV NS3h [1]", "result": "more than 60%"}
    ]},
    {"molecule": "CCCN(CCCN(C)C)c1cc(/C=C2/Sc3ccccc3N2C)c2ccccc2[n+]1-c1ccccc1", "note": "[SYBR green I]", "values": [
      {"measurement": "effect on MBHA", "setting": "HCV NS3h [2]", "result": "inhibit"}
    ]},
    {"molecule": "CN1/C(=C/C=C/c2cc[n+](CCC[N+](C)(C)C)c3ccccc23)Sc2ccccc21.[I-].[I-]", "note": "[TO-PRO3]", "values": [
      {"measurement": "effect on FP-based NS3h binding assay", "setting": "HCV NS3h [1]", "result": "increased polarization"}
    ]},
    {"molecule": "TTTTTTTTTTTTTTT (ssDNA)", "note": "[Cy5-dT15]", "values": [
      {"measurement": "apparent K (half saturation)", "setting": "SSB", "result": "9.6 ± 2", "unit": "nM"}
    ]}
  ]
}
